Consider two compounds from ChEMBL document CHEMBL1140710, “Structure-activity relationships of cyclic lactam analogues of alpha-melanocyte-stimulating hormone (alpha-MSH) targeting the human melanocortin-3 receptor” (J Med Chem, 2008).

T4 sequence (P32245 whole entry): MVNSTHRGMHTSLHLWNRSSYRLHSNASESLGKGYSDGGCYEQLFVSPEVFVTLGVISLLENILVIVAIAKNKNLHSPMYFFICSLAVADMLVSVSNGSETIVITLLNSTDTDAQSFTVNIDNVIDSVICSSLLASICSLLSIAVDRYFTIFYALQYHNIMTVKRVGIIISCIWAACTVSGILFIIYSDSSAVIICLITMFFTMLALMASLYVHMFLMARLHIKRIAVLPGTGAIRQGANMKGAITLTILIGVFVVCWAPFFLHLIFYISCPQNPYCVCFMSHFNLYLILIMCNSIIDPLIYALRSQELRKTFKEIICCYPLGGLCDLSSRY

The first experiment deals with T1, Melanocortin receptor 5 (Homo sapiens, UniProt P33032). The experiment is described as follows: Displacement of [125I][Nle4,D-Phe7]alpha-MSH from human MC5 receptor expressed in HEK293 cells. Type of experiment: cell-based. In a few lines: (§1)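 Whole stably transfected HEK293 cells seeded 48 h before assay at 50000 cells/well. Binding buffer: MEM, 25 mM HEPES pH 7.4, 0.2% BSA, 1 mM 1,10-phenanthroline, leupeptin, bacitracin. Cells washed, lysed with NaOH/Triton X-100, gamma-counted. IC50 is mean of two triplicate experiments.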
T1 sequence (P33032 whole entry): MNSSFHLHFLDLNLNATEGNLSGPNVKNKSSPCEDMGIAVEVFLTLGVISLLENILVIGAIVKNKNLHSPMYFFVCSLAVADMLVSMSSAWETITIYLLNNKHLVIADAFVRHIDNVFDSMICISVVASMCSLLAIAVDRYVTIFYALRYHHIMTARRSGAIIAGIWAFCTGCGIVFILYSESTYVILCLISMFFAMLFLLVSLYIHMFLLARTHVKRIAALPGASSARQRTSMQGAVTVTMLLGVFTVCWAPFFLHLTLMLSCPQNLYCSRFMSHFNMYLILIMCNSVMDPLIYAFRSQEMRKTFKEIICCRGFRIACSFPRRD
(In a radioligand displacement assay an active substance lowers the binding of a labelled ligand.)
As to `CCCC[C@@H]1NC(=O)CCC(=O)NCCCC[C@@H](C(N)=O)NC(=O)[C@H](Cc2c[nH]c3ccccc23)NC(=O)[C@H](CCCN=C(N)N)NC(=O)[C@@H](Cc2ccccc2)NC1=O`, the IC50 (in general, the concentration that gives 50% inhibition) is 0.52 µM.
On the same count and under the same terms, for `N=C(N)NCCC[C@@H]1NC(=O)[C@@H](Cc2ccccc2)NC(=O)c2cccc(n2)C(=O)NCCCC[C@@H](C(N)=O)NC(=O)[C@H](Cc2c[nH]c3ccccc23)NC1=O` the value was greater than 10 µM.

The target in a further experiment is T2, Melanocortin receptor 3 (Homo sapiens, UniProt P41968). The experiment is described as follows: Agonist activity at human MC3 receptor expressed in HEK293 cells assessed as intracellular cAMP accumulation at 10 uM relative to MT2. Type of experiment: functional, cell-based. The method in brief: (§2)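 Stably transfected HEK293 cells seeded 48 h before assay at 50000 cells/well. Cells preincubated 1 min at 37 °C in Earle's balanced salt solution with 0.5 mM IBMX, then exposed to 10 μM peptide for 3 min at 37 °C. Cells boiled 7 min, cAMP measured by [3H]cAMP/PKA competition with a standard curve. Result expressed as percent of cAMP produced by 10 μM MT-II.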
T2 sequence (P41968 whole entry): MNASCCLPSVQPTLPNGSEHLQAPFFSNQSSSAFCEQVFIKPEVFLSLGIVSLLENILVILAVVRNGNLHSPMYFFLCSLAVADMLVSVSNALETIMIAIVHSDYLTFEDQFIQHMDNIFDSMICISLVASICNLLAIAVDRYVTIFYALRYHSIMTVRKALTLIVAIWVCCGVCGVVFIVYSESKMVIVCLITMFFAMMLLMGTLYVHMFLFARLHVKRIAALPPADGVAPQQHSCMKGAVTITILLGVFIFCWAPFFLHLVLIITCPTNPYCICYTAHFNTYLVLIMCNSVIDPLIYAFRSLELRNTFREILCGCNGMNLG
On the technique in general: Changes in cAMP serve as a functional read-out for many G protein-coupled receptors.
On to `N=C(N)NCCC[C@@H]1NC(=O)[C@@H](Cc2ccccc2)NC(=O)c2cccc(n2)C(=O)NCCCC[C@@H](C(N)=O)NC(=O)[C@H](Cc2c[nH]c3ccccc23)NC1=O`, for which the Activity came to 0%.

A further experiment has as its target T1, Melanocortin receptor 5. The experiment is described as follows: Agonist activity at human MC5 receptor expressed in HEK293 cells assessed as intracellular cAMP accumulation at 10 uM relative to MT2. Type of experiment: functional, cell-based. In a few lines: as §2
For the compound `N=C(N)NCCC[C@@H]1NC(=O)[C@@H](Cc2ccccc2)NC(=O)c2cccc(n2)C(=O)NCCCC[C@@H](C(N)=O)NC(=O)[C@H](Cc2c[nH]c3ccccc23)NC1=O`, the Activity was 0%.

Another experiment has as its target T3, Melanocyte-stimulating hormone receptor (Homo sapiens, UniProt Q01726). Kind of experiment: Agonist activity at human MC1 receptor expressed in HEK293 cells assessed as intracellular cAMP accumulation. It is filed as functional, cell-based. The method in brief: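 Stably transfected HEK293 cells seeded 48 h before assay at 50000 cells/well. Cells preincubated 1 min at 37 °C in Earle's balanced salt solution with 0.5 mM IBMX, then exposed to varying peptide concentrations for 3 min at 37 °C. Cells boiled 7 min, cAMP quantified by [3H]cAMP/PKA competition against a standard curve.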
Target sequence in this assay (Q01726 whole entry): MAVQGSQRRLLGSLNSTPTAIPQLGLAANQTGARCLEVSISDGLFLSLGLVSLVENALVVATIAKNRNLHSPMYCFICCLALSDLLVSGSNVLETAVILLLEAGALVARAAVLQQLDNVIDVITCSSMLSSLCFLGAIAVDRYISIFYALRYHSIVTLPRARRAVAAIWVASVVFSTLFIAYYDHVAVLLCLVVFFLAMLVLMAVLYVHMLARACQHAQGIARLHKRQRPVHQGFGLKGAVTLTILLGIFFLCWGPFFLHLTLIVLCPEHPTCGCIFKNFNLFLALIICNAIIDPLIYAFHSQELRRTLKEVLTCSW
As to `N=C(N)NCCC[C@@H]1NC(=O)[C@@H](Cc2ccccc2)NC(=O)c2cccc(n2)C(=O)NCCCC[C@@H](C(N)=O)NC(=O)[C@H](Cc2c[nH]c3ccccc23)NC1=O`, the 50% effective concentration (EC50) (as a rule, the concentration needed to bring the measured effect to its halfway point) is greater than 1 µM.

A further experiment addresses T1, Melanocortin receptor 5. Kind of experiment: Agonist activity at human MC5 receptor expressed in HEK293 cells assessed as intracellular cAMP accumulation at 10 uM. Type of experiment: functional, cell-based. In a few lines:
as §2
With `N=C(N)NCCC[C@@H]1NC(=O)[C@@H](Cc2ccccc2)NC(=O)c2cccc(n2)C(=O)NCCCC[C@@H](C(N)=O)NC(=O)[C@H](Cc2c[nH]c3ccccc23)NC1=O`, the Activity is 0%.

A further experiment concerns the target T4, Melanocortin receptor 4 (Homo sapiens, UniProt P32245). Kind of experiment: Agonist activity at human MC4 receptor expressed in HEK293 cells assessed as intracellular cAMP accumulation at 10 uM. Type of experiment: functional, cell-based. In a few lines:
as §2
`N=C(N)NCCC[C@@H]1NC(=O)[C@@H](Cc2ccccc2)NC(=O)c2cccc(n2)C(=O)NCCCC[C@@H](C(N)=O)NC(=O)[C@H](Cc2c[nH]c3ccccc23)NC1=O`: the Activity was 0%.

Another experiment addresses T4, Melanocortin receptor 4. Kind of experiment: biochemical. It is filed as cell-based, HEK293.
As for `CCCC[C@@H]1NC(=O)CCC(=O)NCCCC[C@@H](C(N)=O)NC(=O)[C@H](Cc2c[nH]c3ccccc23)NC(=O)[C@H](CCCN=C(N)N)NC(=O)[C@@H](Cc2ccccc2)NC1=O`, the midpoint of inhibition, the IC50, lay at 0.93 µM.
On the same count and under the same terms, for `N=C(N)NCCC[C@@H]1NC(=O)[C@@H](Cc2ccccc2)NC(=O)c2cccc(n2)C(=O)NCCCC[C@@H](C(N)=O)NC(=O)[C@H](Cc2c[nH]c3ccccc23)NC1=O` the value was greater than 10 µM.

The next experiment concerns the target T2, Melanocortin receptor 3. The experiment is described as follows: Agonist activity at human MC3 receptor expressed in HEK293 cells assessed as intracellular cAMP accumulation at 10 uM. Type of experiment: functional, cell-based. In a few lines: as §2
As for `N=C(N)NCCC[C@@H]1NC(=O)[C@@H](Cc2ccccc2)NC(=O)c2cccc(n2)C(=O)NCCCC[C@@H](C(N)=O)NC(=O)[C@H](Cc2c[nH]c3ccccc23)NC1=O`, the Activity stood at 0%.

For a further experiment, the target named is T4, Melanocortin receptor 4. Kind of experiment: Agonist activity at human MC4 receptor expressed in HEK293 cells assessed as intracellular cAMP accumulation at 10 uM relative to MT2. It is filed as functional, cell-based. In a few lines:
as §2
Take `N=C(N)NCCC[C@@H]1NC(=O)[C@@H](Cc2ccccc2)NC(=O)c2cccc(n2)C(=O)NCCCC[C@@H](C(N)=O)NC(=O)[C@H](Cc2c[nH]c3ccccc23)NC1=O`: the Activity is 0%.

The target of another experiment is T1, Melanocortin receptor 5. The experiment is described as follows: Agonist activity at human MC5 receptor expressed in HEK293 cells assessed as intracellular cAMP accumulation. It is filed as functional, cell-based. The method in brief:
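HEK293 cells stably transfected with the receptor, seeded 48 h ahead at 50000 cells/well. Preincubated 1 min at 37 °C in Earle's balanced salt solution with 0.5 mM IBMX, then exposed to peptide for 3 min at 37 °C. cAMP measured by [3H]cAMP/PKA competition against a standard curve.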
Regarding `CCCC[C@@H]1NC(=O)CCC(=O)NCCCC[C@@H](C(N)=O)NC(=O)[C@H](Cc2c[nH]c3ccccc23)NC(=O)[C@H](CCCN=C(N)N)NC(=O)[C@@H](Cc2ccccc2)NC1=O`, the EC50 is greater than 1 µM.

The target in a further experiment is T3, Melanocyte-stimulating hormone receptor. The experiment is described as follows: Displacement of [125I][Nle4,D-Phe7]alpha-MSH from human MC1 receptor expressed in HEK293 cells. It is filed as cell-based. The method in brief: as §1
Target sequence in this assay (Q01726 whole entry): as above
`CCCC[C@@H]1NC(=O)CCC(=O)NCCCC[C@@H](C(N)=O)NC(=O)[C@H](Cc2c[nH]c3ccccc23)NC(=O)[C@H](CCCN=C(N)N)NC(=O)[C@@H](Cc2ccccc2)NC1=O` returned a half-inhibitory concentration (IC50) greater than 10 µM.
For `N=C(N)NCCC[C@@H]1NC(=O)[C@@H](Cc2ccccc2)NC(=O)c2cccc(n2)C(=O)NCCCC[C@@H](C(N)=O)NC(=O)[C@H](Cc2c[nH]c3ccccc23)NC1=O`, the IC50 was greater than 10 µM.

The target is the same in another experiment. Kind of experiment: Agonist activity at human MC1 receptor expressed in HEK293 cells assessed as intracellular cAMP accumulation at 10 uM relative to MT2. It is filed as functional, cell-based. In a few lines: as §2
Target sequence in this assay (Q01726 whole entry, looked up): as the sequence (Q01726 whole entry) above
Take `N=C(N)NCCC[C@@H]1NC(=O)[C@@H](Cc2ccccc2)NC(=O)c2cccc(n2)C(=O)NCCCC[C@@H](C(N)=O)NC(=O)[C@H](Cc2c[nH]c3ccccc23)NC1=O`: the Activity is 15%.

Another experiment deals with T2, Melanocortin receptor 3. The experiment is described as follows: biochemical. Type of experiment: cell-based, HEK293.
On to `CCCC[C@@H]1NC(=O)CCC(=O)NCCCC[C@@H](C(N)=O)NC(=O)[C@H](Cc2c[nH]c3ccccc23)NC(=O)[C@H](CCCN=C(N)N)NC(=O)[C@@H](Cc2ccccc2)NC1=O`, for which half-maximal inhibition (IC50) required 0.084 µM.
Consider `N=C(N)NCCC[C@@H]1NC(=O)[C@@H](Cc2ccccc2)NC(=O)c2cccc(n2)C(=O)NCCCC[C@@H](C(N)=O)NC(=O)[C@H](Cc2c[nH]c3ccccc23)NC1=O`, for which the IC50 is greater than 10 µM.
